Source: PubChem BioAssay AID588322 (Southern Research Specialized Biocontainment Screening …, 2011)
Activity calls are given as the source filed them.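 Rule for the calls: active = compound blocking phage lysis by over 30% at some tested dose and judged capsule specific; inactive = the rest.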

Tested on: E. coli EV36 T7 phage lysis, OD600 3 h
Assay: capsule-loss sensitization to T7 lysis – T7 phage, set 5, selectivity assay for bacterial capsule biogenesis inhibitors, dose response (AID 588322)
Conditions: not given
How it was run: (§1)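 material = Escherichia coli EV36, a K1:K-12 hybrid strain | medium = LB broth culture medium | probe or stimulus = T7 phage added after compound pre-incubation | incubation = 1.5 h compound at 37 °C, then 3 h post-infection | detection = OD600 absorbance at 3 h post-infection | read-out basis = Capsule-loss-dependent T7 phage lysis judged from culture OD600 | repeats = quadruplicate per concentration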
For `O=C(O)c1sc(-c2ccccc2)cc1NC(=O)C1CCCC1`, the IC50 was 57.4 µM (inactive). For `O=C(Nc1cc(-c2ccccc2)sc1C(=O)O)c1cc(Cl)c2c(c1)OCCO2`, the IC50 was 16 µM (inactive). In the case of `O=C(Nc1cc(-c2ccccc2)sc1C(=O)O)c1ccc2c(c1)OCCO2`, the IC50 is reported as 12.7 µM (inactive). With `O=C(Nc1cc(-c2ccccc2)sc1C(=O)O)c1cccc(Cl)c1` the IC50 was 33.4 µM (inactive). With `O=C(Nc1cc(-c2ccccc2)sc1C(=O)O)c1cccs1` the IC50 was 7.11 µM (inactive). In the case of `O=C(Nc1cc(-c2ccccc2)sc1C(=O)O)c1cc2ccccc2o1`, the IC50 is reported as 7.11 µM (inactive). For `CCOc1ccc(-c2cc(NC(=O)c3c(F)cccc3F)c(C(=O)O)s2)cc1`, the IC50 was 0.71 µM (inactive). For `Cc1ccc(C(=O)Nc2cc(-c3ccccc3)sc2C(=O)O)s1`, the IC50 was 41.7 µM (inactive). In the case of `CCOc1ccc(-c2cc(NC(=O)c3cccc(Cl)c3)c(C(=O)O)s2)cc1`, the IC50 is reported as 4.25 µM (inactive). For `CCOc1ccc(-c2cc(NC(=O)c3ccc(OC)c(OC)c3)c(C(=O)O)s2)cc1`, the IC50 was 7.72 µM (inactive). For `O=C(O)c1sc(-c2ccccc2)cc1NC(=O)C1CCCCC1`, the IC50 was 55 µM (inactive). With `O=C(Nc1cc(-c2ccccc2)sc1C(=O)O)c1ccc(Cl)s1` the IC50 was 15 µM (inactive). For `O=C(Nc1cc(-c2ccccc2)sc1C(=O)O)c1cccc(F)c1`, the IC50 was 29.4 µM (inactive). In the case of `Cc1c(C(=O)Nc2cc(-c3ccccc3)sc2C(=O)O)oc2ccccc12`, the IC50 is reported as 30.1 µM (inactive). With `O=C(Nc1cc(-c2ccccc2)sc1C(=O)O)c1ccc(Br)o1` the IC50 was 8.13 µM (inactive).

Tested on: not listed separately
Assay: as above
Conditions: E. coli EV36 T7 phage lysis, OD600 3 h; at 100 µM (top of the series)
How it was run: as §1
With `COC(=O)c1sc(-c2ccccc2)cc1NC(=O)c1c(F)cccc1F` the cell growth (A600 at 3 h p.i., % of EV36+DMSO+T7 control); lower = more lysis was 111% (inactive). With `CCOc1ccc(-c2cc(NC(=O)c3c(F)cccc3F)c(C(=O)OC)s2)cc1` the cell growth (A600 at 3 h p.i., % of EV36+DMSO+T7 control); lower = more lysis was 114% (inactive). With `Cc1onc(-c2ccccc2)c1C(=O)Nc1cc(-c2ccccc2)sc1C(=O)O` the cell growth (A600 at 3 h p.i., % of EV36+DMSO+T7 control); lower = more lysis was 104% (inactive).
